{
  "source": "ChEMBL document CHEMBL4334471",
  "about": "“Discovery of 1,8-disubstituted-[1,2,3]triazolo[4,5-c]quinoline derivatives as a new class of Hippo signaling pathway inhibitors” (Bioorg Med Chem Lett, 2019)",
  "key": {"[1]": {"biological_target": "Activin receptor type-1-like (Homo sapiens) (UniProt P37023)", "assay": "Inhibition of recombinant human ALK1 (142 to end residues) assessed as residual activity at 10 uM using casein as substrate incubated for 40 mins in presence of [gamma-33ATP] by scintillation counting based radiometry assay relative to control"}, "[2]": {"biological_target": "Dual specificity protein kinase CLK3 (Homo sapiens) (UniProt P49761)", "sequence (P49761 whole entry, looked up)": "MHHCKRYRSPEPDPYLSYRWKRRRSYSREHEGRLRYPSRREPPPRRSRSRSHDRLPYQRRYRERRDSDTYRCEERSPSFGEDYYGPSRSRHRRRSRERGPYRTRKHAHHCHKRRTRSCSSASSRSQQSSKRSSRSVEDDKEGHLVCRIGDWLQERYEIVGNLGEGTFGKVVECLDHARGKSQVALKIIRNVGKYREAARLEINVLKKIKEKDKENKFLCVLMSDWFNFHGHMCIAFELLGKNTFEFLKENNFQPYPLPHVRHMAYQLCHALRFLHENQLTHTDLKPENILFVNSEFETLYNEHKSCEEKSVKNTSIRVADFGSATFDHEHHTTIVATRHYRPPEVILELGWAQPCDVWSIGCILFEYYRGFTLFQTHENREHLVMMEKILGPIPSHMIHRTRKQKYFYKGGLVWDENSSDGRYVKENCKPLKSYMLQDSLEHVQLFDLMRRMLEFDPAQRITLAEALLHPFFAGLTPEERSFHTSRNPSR", "assay": "Inhibition of recombinant full length human CLK3 assessed as residual activity at 10 uM using ERMRPRKRQGSVRRRV as substrate incubated 40 mins in presence of [gamma-33ATP] by scintillation counting based radiometry assay relative to control"}, "[3]": {"biological_target": "Mast/stem cell growth factor receptor Kit (Homo sapiens) (UniProt P10721)", "assay": "Inhibition of recombinant human C-Kit (544 to end residues) using poly(Glu, Tyr) 4:1 as substrate assessed as residual activity at 10 uM in presence of [gamma-33ATP] by scintillation counting based radiometry assay relative to control"}, "[4]": {"system": "Epidermal growth factor receptor (Homo sapiens), P00533 [L858R]", "assay": "Inhibition of recombinant human EGFR L858R mutant (696 to end residues) assessed as residual activity at 10 uM using poly(Glu, Tyr) 4:1 as substrate at 40 mins in presence of [gamma-33ATP] by scintillation counting based radiometry assay relative to control"}, "[5]": {"system": "Epidermal growth factor receptor (Homo sapiens), P00533 [L858R,T790M]", "assay": "Inhibition of recombinant human EGFR T790M/L858R mutant (696 to end residues) assessed as residual activity at 10 uM using poly(Glu, Tyr) 4:1 as substrate at 40 mins in presence of [gamma-33ATP] by scintillation counting based radiometry assay relative to control"}, "[6]": {"biological_target": "Homeodomain-interacting protein kinase 3 (Homo sapiens) (UniProt Q9H422)", "sequence (Q9H422 whole entry, looked up, the tested form may be a part)": "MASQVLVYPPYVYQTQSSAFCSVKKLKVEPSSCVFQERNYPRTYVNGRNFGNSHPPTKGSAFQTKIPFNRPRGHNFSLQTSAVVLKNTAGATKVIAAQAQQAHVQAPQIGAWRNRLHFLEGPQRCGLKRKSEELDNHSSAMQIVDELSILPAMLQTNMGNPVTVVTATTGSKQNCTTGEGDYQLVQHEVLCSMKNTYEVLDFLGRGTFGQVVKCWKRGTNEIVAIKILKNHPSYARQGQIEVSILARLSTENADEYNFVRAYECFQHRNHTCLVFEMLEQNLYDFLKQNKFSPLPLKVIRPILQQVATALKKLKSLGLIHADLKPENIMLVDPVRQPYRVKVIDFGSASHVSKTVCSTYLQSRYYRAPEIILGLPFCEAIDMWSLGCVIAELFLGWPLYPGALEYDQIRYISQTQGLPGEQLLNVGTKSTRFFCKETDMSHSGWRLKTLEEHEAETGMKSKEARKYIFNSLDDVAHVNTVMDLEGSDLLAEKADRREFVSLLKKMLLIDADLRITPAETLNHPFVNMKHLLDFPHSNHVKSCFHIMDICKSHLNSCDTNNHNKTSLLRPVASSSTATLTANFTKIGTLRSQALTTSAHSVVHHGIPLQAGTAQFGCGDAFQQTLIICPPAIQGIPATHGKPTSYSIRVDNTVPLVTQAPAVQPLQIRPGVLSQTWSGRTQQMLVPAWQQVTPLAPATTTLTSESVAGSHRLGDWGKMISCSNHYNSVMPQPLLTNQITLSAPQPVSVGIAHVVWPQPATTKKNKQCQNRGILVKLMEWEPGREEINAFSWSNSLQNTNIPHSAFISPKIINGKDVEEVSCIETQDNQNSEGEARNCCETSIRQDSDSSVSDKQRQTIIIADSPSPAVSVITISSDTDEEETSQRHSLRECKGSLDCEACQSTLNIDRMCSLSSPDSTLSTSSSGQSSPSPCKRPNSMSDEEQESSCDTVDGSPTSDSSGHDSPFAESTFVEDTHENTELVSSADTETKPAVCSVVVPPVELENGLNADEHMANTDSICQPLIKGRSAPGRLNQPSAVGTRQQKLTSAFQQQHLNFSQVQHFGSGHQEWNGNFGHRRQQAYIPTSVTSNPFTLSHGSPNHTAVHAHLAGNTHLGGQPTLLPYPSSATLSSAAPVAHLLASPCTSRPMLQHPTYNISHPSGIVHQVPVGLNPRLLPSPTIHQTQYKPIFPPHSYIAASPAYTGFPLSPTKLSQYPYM", "assay": "Inhibition of human HIPK3 (161 to 562 residues) assessed as residual activity at 10 uM using myelin basic protein as substrate after 40 mins by [gamma-33ATP] radiometric assay relative to control"}, "[7]": {"biological_target": "Eukaryotic translation initiation factor 2-alpha kinase 1 (Homo sapiens) (UniProt Q9BQI3)", "assay": "Inhibition of human HRI (140 to end residues) assessed as residual activity at 10 uM using RSRSRSRSRSRSR as substrate after 120 mins by [gamma-33ATP] radiometric assay relative to control"}, "[8]": {"system": "Hepatocyte growth factor receptor (Homo sapiens), P08581 [Y1230H]", "assay": "Inhibition of recombinant human MET A1209G/V1290L/Y1248H mutant (974 to end residues) assessed as residual activity at 10 uM using KKKGQEEEYVFIE as substrate incubated for 40 mins in presence of [gamma-33ATP by scintillation counting based radiometry assay relative to control"}, "[9]": {"biological_target": "MAPK/MAK/MRK overlapping kinase (Homo sapiens) (UniProt Q9UQ07)", "assay": "Inhibition of recombinant human MOK (1 to 343 residues) assessed as residual activity at 10 uM using RSRSRSRSRSRSR as substrate incubated for 40 mins in presence of [gamma-33ATP by scintillation counting based radiometry assay relative to control"}, "[10]": {"biological_target": "Serine/threonine-protein kinase 38-like (Homo sapiens) (UniProt Q9Y2H1)", "sequence (Q9Y2H1 2-464 limits assumed)": "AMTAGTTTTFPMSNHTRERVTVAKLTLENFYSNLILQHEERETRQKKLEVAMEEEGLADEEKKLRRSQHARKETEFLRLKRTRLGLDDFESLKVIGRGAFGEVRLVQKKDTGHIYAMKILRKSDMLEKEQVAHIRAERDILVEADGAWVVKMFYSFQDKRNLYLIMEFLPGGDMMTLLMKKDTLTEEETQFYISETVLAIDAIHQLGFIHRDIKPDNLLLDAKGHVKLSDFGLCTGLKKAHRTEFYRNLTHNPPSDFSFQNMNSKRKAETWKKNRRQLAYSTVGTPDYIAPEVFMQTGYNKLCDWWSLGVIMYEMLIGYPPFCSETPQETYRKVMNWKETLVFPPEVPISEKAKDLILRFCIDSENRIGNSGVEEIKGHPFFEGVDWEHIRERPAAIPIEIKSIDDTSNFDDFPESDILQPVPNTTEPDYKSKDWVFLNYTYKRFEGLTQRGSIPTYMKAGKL", "assay": "Inhibition of recombinant human NDR2 (83 to end residues) assessed as residual activity at 10 uM using RSRSRSRSRSRSRSR as substrate measured after 40 mins in presence of [gamma33P]ATP by scintillation counting based radiometry assay relative to control"}, "[11]": {"biological_target": "[Pyruvate dehydrogenase (acetyl-transferring)] kinase isozyme 4, mitochondrial (Homo sapiens) (UniProt Q16654)", "sequence (Q16654 whole entry, looked up)": "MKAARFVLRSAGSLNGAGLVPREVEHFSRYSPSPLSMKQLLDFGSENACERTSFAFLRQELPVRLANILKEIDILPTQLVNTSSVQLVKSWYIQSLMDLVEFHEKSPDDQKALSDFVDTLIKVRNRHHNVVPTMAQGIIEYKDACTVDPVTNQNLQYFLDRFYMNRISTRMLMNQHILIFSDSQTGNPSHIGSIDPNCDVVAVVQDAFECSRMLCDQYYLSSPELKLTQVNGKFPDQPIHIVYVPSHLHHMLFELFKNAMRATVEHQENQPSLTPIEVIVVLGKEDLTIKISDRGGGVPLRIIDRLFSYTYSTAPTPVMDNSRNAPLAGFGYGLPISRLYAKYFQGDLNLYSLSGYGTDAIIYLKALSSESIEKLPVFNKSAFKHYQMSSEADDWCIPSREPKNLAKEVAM", "assay": "Inhibition of recombinant human full length PDHK4 assessed as residual activity at 10 uM using KKKYHGHSMSDPGVSYRT as substrate incubated for 40 mins in presence of [gamma33P]ATP by scintillation counting based radiometry assay relative to control"}, "[12]": {"biological_target": "Serine/threonine-protein kinase pim-1 (Homo sapiens) (UniProt P11309)", "assay": "Inhibition of recombinant full length human Pim1 assessed as residual activity at 10 uM using KKRNRTLTV as substrate incubated for 40 mins in presence of [gamma33P]ATP by scintillation counting based radiometry assay relative to control"}, "[13]": {"biological_target": "Ribosomal protein S6 kinase alpha-3 (Homo sapiens) (UniProt P51812)", "sequence (P51812 whole entry)": "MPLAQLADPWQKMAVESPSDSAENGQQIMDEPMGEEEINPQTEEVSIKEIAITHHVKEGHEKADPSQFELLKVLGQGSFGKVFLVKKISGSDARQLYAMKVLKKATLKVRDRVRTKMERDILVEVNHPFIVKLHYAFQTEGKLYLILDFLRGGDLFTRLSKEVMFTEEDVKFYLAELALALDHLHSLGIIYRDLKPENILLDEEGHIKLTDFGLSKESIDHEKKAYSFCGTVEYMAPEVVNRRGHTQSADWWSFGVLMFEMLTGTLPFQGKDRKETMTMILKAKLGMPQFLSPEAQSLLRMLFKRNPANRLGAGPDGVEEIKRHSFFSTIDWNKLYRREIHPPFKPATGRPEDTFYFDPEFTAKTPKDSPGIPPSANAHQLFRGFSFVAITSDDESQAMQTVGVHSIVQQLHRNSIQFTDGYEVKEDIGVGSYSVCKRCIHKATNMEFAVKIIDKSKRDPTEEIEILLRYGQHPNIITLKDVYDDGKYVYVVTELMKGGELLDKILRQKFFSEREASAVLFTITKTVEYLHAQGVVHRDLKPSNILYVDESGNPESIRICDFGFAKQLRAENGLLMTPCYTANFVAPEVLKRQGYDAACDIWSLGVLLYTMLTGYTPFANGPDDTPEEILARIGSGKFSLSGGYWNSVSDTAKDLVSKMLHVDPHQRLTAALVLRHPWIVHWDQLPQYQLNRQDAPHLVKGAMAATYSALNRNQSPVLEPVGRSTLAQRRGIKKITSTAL", "assay": "Inhibition of recombinant human Rsk2 (2 to end residues) assessed as residual activity at 10 uM using KKKNRTLSVA as substrate incubated for 40 mins in presence of [gamma33P]ATP by scintillation counting based radiometry assay relative to control"}, "[14]": {"biological_target": "Serine/threonine-protein kinase Sgk3 (Homo sapiens) (UniProt Q96BR1)", "assay": "Inhibition of recombinant human SGK3 (119 to end residues) assessed as residual activity at 10 uM using GRPRTSSFAEGKK as substrate incubated for 40 mins in presence of [gamma33P]ATP by scintillation counting based radiometry assay relative to control"}, "[15]": {"biological_target": "Serine/threonine-protein kinase 32C (Homo sapiens) (UniProt Q86UX6)", "sequence (Q86UX6 whole entry)": "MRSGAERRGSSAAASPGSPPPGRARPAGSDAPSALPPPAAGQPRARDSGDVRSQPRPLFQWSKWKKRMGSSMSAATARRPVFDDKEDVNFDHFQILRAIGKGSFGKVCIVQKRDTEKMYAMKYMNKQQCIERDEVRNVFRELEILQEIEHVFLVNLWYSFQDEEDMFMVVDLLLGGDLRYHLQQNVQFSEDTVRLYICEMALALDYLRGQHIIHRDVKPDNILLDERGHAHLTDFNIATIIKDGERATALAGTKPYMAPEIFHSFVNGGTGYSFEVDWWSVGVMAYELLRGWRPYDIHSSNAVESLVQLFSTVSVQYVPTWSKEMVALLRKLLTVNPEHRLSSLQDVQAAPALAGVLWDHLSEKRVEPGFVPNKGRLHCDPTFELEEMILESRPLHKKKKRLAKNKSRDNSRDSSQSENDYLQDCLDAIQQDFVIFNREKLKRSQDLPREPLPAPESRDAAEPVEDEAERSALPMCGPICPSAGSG", "assay": "Inhibition of recombinant human full length STK32C assessed as residual activity at 10 uM using casein as substrate incubated for 40 mins in presence of [gamma33P]ATP by scintillation counting based radiometry assay relative to control"}, "[16]": {"biological_target": "Transcription initiation factor TFIID subunit 1-like (Homo sapiens) (UniProt Q8IZX4)", "assay": "Inhibition of recombinant human TAF1L (1428 to end residues) assessed as residual activity at 10 uM using RRRFRPASPLRGPPK as substrate incubated for 40 mins in presence of [gamma33P]ATP by scintillation counting based radiometry assay relative to control"}, "[17]": {"biological_target": "Tribbles homolog 2 (Homo sapiens) (UniProt Q92519)", "assay": "Inhibition of recombinant full-length human TRB2 assessed as residual activity at 10 uM using RRRFRPASPLRGPPK as substrate incubated for 120 mins in presence of [gamma33P]ATP by scintillation counting based radiometry assay relative to control"}, "[18]": {"biological_target": "Serine/threonine-protein kinase WNK4 (Homo sapiens) (UniProt Q96J92)", "sequence (Q96J92 whole entry, the tested form may be a part)": "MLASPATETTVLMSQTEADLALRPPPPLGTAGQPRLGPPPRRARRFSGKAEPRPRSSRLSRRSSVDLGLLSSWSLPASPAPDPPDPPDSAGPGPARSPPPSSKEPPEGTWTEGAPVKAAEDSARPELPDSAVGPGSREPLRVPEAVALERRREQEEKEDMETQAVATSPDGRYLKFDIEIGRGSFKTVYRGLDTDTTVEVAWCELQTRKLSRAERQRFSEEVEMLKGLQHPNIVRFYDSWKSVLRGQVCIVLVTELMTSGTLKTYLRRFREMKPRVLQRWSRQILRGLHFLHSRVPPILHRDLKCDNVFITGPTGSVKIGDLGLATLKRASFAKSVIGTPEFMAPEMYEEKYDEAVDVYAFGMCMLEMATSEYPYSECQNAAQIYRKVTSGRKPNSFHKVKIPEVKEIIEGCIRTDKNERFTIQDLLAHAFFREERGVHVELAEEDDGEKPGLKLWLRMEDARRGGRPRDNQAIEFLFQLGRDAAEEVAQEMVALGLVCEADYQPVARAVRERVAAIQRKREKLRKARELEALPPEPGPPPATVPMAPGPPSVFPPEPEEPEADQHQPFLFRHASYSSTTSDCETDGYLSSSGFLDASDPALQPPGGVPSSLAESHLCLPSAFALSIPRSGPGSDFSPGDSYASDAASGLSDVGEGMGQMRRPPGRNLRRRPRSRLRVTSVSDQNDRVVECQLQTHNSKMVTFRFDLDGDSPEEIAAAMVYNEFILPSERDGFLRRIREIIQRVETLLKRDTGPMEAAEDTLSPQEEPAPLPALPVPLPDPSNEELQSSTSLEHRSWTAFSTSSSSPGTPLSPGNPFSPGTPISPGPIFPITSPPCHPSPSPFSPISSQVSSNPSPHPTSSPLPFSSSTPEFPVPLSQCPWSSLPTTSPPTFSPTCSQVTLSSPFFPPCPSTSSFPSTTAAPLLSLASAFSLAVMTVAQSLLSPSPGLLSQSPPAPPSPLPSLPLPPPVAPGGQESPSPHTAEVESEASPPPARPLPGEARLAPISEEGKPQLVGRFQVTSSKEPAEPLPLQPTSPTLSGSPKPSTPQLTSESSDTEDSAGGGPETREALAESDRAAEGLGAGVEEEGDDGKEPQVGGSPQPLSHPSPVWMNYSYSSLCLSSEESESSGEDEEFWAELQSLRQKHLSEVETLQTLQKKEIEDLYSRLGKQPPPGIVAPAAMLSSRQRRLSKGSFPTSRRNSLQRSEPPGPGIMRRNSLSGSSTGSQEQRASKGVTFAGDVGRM", "assay": "Inhibition of recombinant human WNK4 (A31 to D461 residues) assessed as residual activity at 10 uM using myelin basic protein as substrate incubated for 40 mins in presence of [gamma33P]ATP by scintillation counting based radiometry assay relative to control"}, "[19]": {"species": "Mus musculus", "assay": "Inhibition of recombinant full-length mouse PI3K p110/p85 H1047R mutant assessed as residual activity at 10 uM using phosphatidylinositol-4, 5-bisphosphate as substrate incubated for 40 mins in presence of [gamma33P]ATP by scintillation counting based radiometry assay relative to control"}, "[20]": {"biological_target": "Serine/threonine-protein kinase LATS2 (Homo sapiens, UniProt Q9NRM7)", "assay": "Binding affinity to wild-type human partial length LATS2 (Q641 to V1088 residues) expressed in mammalian expression system assessed as dissociation constant by Kinomescan method", "in_short": "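KINOMEscan competition binding assay. Kinase bound at each concentration of test compound was quantified by qPCR and plotted against log10 compound concentration to derive Kd.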"}},
  "data": [
    {"smiles": "C[C@@H](c1ccccc1)n1nnc2cnc3ccc(-c4cnc5[nH]ccc5c4)cc3c21", "values": [
      {"measurement": "Activity", "setting": "[1]", "result": 78, "unit": "%"},
      {"measurement": "Activity", "setting": "[2]", "result": 66, "unit": "%"},
      {"measurement": "Activity", "setting": "[3]", "result": 103, "unit": "%"},
      {"measurement": "Activity", "setting": "[4]", "result": 40, "unit": "%"},
      {"measurement": "Activity", "setting": "[5]", "result": 57, "unit": "%"},
      {"measurement": "Activity", "setting": "[6]", "result": 75, "unit": "%"},
      {"measurement": "Activity", "setting": "[7]", "result": 91, "unit": "%"},
      {"measurement": "Activity", "setting": "[8]", "result": 79, "unit": "%"},
      {"measurement": "Activity", "setting": "[9]", "result": 99, "unit": "%"},
      {"measurement": "Activity", "setting": "[10]", "result": 89, "unit": "%"},
      {"measurement": "Activity", "setting": "[11]", "result": 69, "unit": "%"},
      {"measurement": "Activity", "setting": "[12]", "result": 68, "unit": "%"},
      {"measurement": "Activity", "setting": "[13]", "result": 53, "unit": "%"},
      {"measurement": "Activity", "setting": "[14]", "result": 80, "unit": "%"},
      {"measurement": "Activity", "setting": "[15]", "result": 91, "unit": "%"},
      {"measurement": "Activity", "setting": "[16]", "result": 85, "unit": "%"},
      {"measurement": "Activity", "setting": "[17]", "result": 86, "unit": "%"},
      {"measurement": "Activity", "setting": "[18]", "result": 96, "unit": "%"},
      {"measurement": "Activity", "setting": "[19]", "result": 5, "unit": "%"},
      {"measurement": "Kd", "setting": "[20]", "result": "> 10", "unit": "µM"}
    ]}
  ]
}
